DDE Tn6 FP inh = DD(E)-Tn6 binding inhibition, primary FP screen. P02675. Fibrin DD(E) TRITC-Tn6 fluorescence polarization displacement. inhibition, % at 8.3 µM. 370,000 compounds, 0.21% hits. AID 720509;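 active = inhibition above a per-campaign cutoff: mean of compounds within control limits plus 3 SD, cut at about 15% in these data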;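 also: 0% = median of all compound wells on the plate and 100% = blocking peptide control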
MT1-MMP act inh = inhibitors of human MT1-MMP activation | P50281 | HT1080 RFP-PRO-GFP cells, GFP/RFP ratio fluorescence, overnight; percent of plate control window, DMSO zero | GFP/RFP ratio change, % at 20 µM | 360,000 compounds, 0.061% hits;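 active = GFP/RFP ratio change of at least 30% with cell ATP level not reduced by more than half and red fluorescence within 50% of control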
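Material – HT1080 RFP-PRO-GFP cells · Control set – DMSO wells and RFP-L50D-GFP cells · Incubation – overnight cell settling, then overnight compound exposure, 37 °C, 5% CO2 · Compound dosing – single-point 20 µM compound, 1% DMSO · Read-out – GFP/RFP fluorescence ratio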
Neddylation inh = inhibitors of human cullin neddylation | P61081+Q13564 | 360,000 compounds, 0.58% hits | AID 651699 | calls only at 25 µM | TR-FRET cullin neddylation, biochemical; in the data active = inhibition above about 36%
SKN-1 inh = inhibitors of C. elegans SKN-1; C. elegans VP596 Pgst-4::GFP/RFP ratio, acrylamide-induced, 24 h; inhibition, % at 21.8 µM; 360,000 compounds, 0.49% hits; AID 624304;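 active = interference check ratio from 0.5 to 1.5 plus GFP to RFP signal ratio inhibition reaching or exceeding a fixed threshold, cut at about 30% in these data, passing the limit was not always enough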
KLK7 zymogen act = activates the human kallikrein-7 zymogen; purified proKLK7, EDANS-DABCYL substrate fluorescence; 100% is mature enzyme control, 0% vehicle; P49862; activation, % at 7 µM; 370,000 compounds, 0.9% hits; AID 652039;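 active = activation above the mean of all tested compounds plus 3 SD, computed per campaign excluding outliers beyond control limits, cut at about 13% in these data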
Target sequence (P49862 whole entry, looked up): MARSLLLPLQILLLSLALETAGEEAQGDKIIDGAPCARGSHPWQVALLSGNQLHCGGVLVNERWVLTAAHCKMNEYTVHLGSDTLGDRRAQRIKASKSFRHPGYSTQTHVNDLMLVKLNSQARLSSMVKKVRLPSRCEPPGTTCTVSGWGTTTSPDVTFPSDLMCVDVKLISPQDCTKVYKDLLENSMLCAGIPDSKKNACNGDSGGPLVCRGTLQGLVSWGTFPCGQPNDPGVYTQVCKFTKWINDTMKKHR
Tn7 DDE FP = disrupts Tn7 cyclic peptide binding to fibrin D-Dimer-E complex. P02675. FP displacement of FITC-Tn7 peptide from fibrin DD(E); 0% = median of compound wells per plate. inhibition, % at 8.3 µM. 370,000 compounds, 0.13% hits. AID 720508;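 active = inhibition above the mean of compounds falling within the control limits plus 3 SD of them, cut at about 14% in these data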;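 also: 0% = plate median of compound wells and 100% = 10 µM Aha-Tn7 peptide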
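Assay system: human fibrin DD(E). Input: DD(E) 2 µM final. Medium: Tris buffer with calcium and detergent, pH 7.8. Compound dosing: single point at 8.3 µM. Timing: 10 min plus 3 h, room temperature. Technique: fluorescence polarization of the labelled Tn7 tracer. Read-out: percent inhibition. Replicates: singlicate testing.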
Neddyl inh conf = confirmation of human cullin neddylation inhibitors; shares compounds with Neddylation inh; TR-FRET cullin neddylation biochemical assay; calls only at 25 µM; 1,800 compounds, 13% hits; AID 652217; in the data active = inhibition above about 40%;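 also: neddylation substrate is the cullin 1 ring ligase complex with SKP2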
An asterisk follows results filed as active; i = inactive; x = not tested or not shown; + = active, no number. Most compounds without a hit are left out; they make up all but 2.2% or so of the library.

SMILES	DDE Tn6 FP inh	MT1-MMP act inh	Neddylation inh	SKN-1 inh	KLK7 zymogen act	Tn7 DDE FP	Neddyl inh conf
Cc1ccc(-c2c(C#N)c(N)nc3c2CCCCC3)o1	10.8	-6.6	+	6.8	-2.8	2.7	x
Cc1cc(=O)[nH]c2c3ccccc3nn12	-1.6	-1.5	i	5.0	-4.7	-4.3	x
O=C(O)c1sc2cc(C(F)(F)F)cnc2c1-c1cccs1	-6.2	2.0	+	-2.0	2.7	-1.7	+
CCc1ccc(C(=O)OCC(=O)NC2CCCC2)cc1	4.6	-1.3	i	-16.0	0.0	2.8	x
CS(=O)(=O)O/N=C1\CCCCC1c1ccc([N+](=O)[O-])cc1[N+](=O)[O-] (stereo unspecified)	-1.4	-9.9	i	-18.1	-0.4	-3.0	x
CN(C)C(=O)CCC(=O)N1CCCC(C(=O)c2ccc3c4c(cccc24)CC3)C1 (stereo unspecified)	-1.9	2.0	+	7.1	3.7	0.9	i
COCCNc1nc2ccccc2nc1NS(=O)(=O)c1ccc(C)cc1C	-4.5	-4.0	+	0.8	1.1	-8.6	+
O=C(Cc1cccs1)NCCSc1c(-c2ccc(Cl)cc2)[nH]c2ccccc12	-7.1	-13.3	x	7.4	-14.5	0.1	x
Cc1ccc(-n2nc3ccc(NC(=O)C(C)C)cc3n2)cc1	1.5	0.4	+	3.4	0.0	-1.0	i
CCc1nc(Nc2ccncc2)c2oc3ccccc3c2n1	0.9	-15.2	+	9.5	0.7	-1.9	x
O=C(COC(=O)CNC(=O)C1CCCCC1)Nc1ccc(Br)cc1Br	-0.8	0.0	i	-14.9	-0.6	-4.4	x
Cc1cc(C)cc(N(CC(=O)NC2CCCC2)C(=O)C2(C)CC(=O)N=C3C=CC=CN32)c1 (stereo unspecified)	2.2	-0.1	+	4.0	0.4	7.6	+
COc1cc(/C=N/NC(N)=O)cc([N+](=O)[O-])c1O	-1.3	9.0	i	2.6	0.2	-0.1	x
CN1CCCC1CCNc1ccc2oc3ccccc3c(=O)c2c1 (stereo unspecified)	5.9	x	x	x	1.8	0.6	x
Cc1cc(N/C(=N/S(=O)(=O)c2cc(F)ccc2F)c2ccccc2)n(-c2ccccc2)n1	-4.5	-6.7	x	12.0	0.3	-2.0	x
CCCN(CCC)S(=O)(=O)c1ccc(C(=O)Nc2cc3oc4ccccc4c3cc2OC)cc1	-1.5	-1.5	+	-13.1	-0.1	0.2	i
Cc1nc(NC(=O)C2CC3CCCC(C2)C3=O)sc1C (stereo unspecified)	-6.4	1.4	i	32.9*	-0.2	3.0	x
COc1ccc(-n2cc(CNCc3cnc4ccccn34)c(-c3cccc(F)c3)n2)cc1	-1.0	-13.2	+	3.3	0.1	-0.9	x
Cc1nonc1NC(=O)Nc1cccnc1	-4.4	1.0	i	-6.4	0.1	-5.8	x
COc1ccc(/C=C2\CCn3c2nc2cc(C(=O)O)ccc2c3=O)cc1OC	1.9	3.6	i	-11.7	0.8	4.4	x
O=C(Nc1ccccc1Cl)c1cnccn1	0.7	1.7	i	-4.5	-0.1	-7.5	x
CC(=O)c1ccc2c3c(cccc13)CC2	2.3	-2.8	+	17.5	-10.7	2.8	i
CC(C)c1cc(C(=O)OCC(=O)N2CCN(C(=O)c3ccco3)CC2)c(O)c(C(C)C)c1	-6.5	2.6	+	-5.6	-1.0	-3.4	i
C/C(=N\NC(=O)c1cc(Br)ccc1O)c1cccc(NC(=O)c2ccccc2F)c1	-10.3	3.4	+	-6.1	1.3	0.5	i
COc1ccc(C2CC(c3ccccc3)=NN2C(=O)COC(=O)/C=C/c2ccc(O)c(OC)c2)cc1 (stereo unspecified)	-5.7	0.2	+	-13.4	-1.3	-0.8	i
CN1CCN(c2ccc3c(c2)Oc2ccccc2CN(Cc2cn(Cc4ccccc4C(F)(F)F)nn2)S3(=O)=O)CC1	3.8	x	x	x	0.7	6.3	x
Cc1cc2nn(-c3ccc(F)cc3)nc2cc1N	-5.8	-3.1	x	39.4*	2.0	0.6	x
